Measurements from different studies.
Compare with care: the assays were run in different laboratories.
Target: Serine/threonine-protein kinase 38-like (STK38L, Homo sapiens, UniProt Q9Y2H1)

With `Nc1ncnc2occ(-c3ccc(NC(=O)Nc4cc(C(F)(F)F)ccc4F)cc3)c12` the remaining signal was 17% (cell-free assay; 20 µM).
For `COCCOc1nc(-c2ccc(Cl)nc2)nc2c1CN(C(=O)c1ncn3ccccc13)CC2`, the remaining binding was 100% (cell-free assay; competition with immobilised ligand; 0.1 µM).
With `CN1CC(Oc2cnc(C#N)cc2-c2ccn3nc(NC(=O)C4CC4)cc3c2)C1` the inhibition was 27% (enzyme activity; inhibitor; 1 µM).
`CC/C(=N\NC(=O)NCc1cccc(O)c1)c1ccc(O)c(C)c1O` has an inhibition of 19.5% (enzyme activity; inhibitor; 0.1 µM).
The ΔTm of `Cn1c2c(c3ccc(Cl)c(Cl)c31)C(C#N)C1(CCNCC1)NC2=O` (racemic) is reported as -0.2 °C (thermal stability; DSF; 10 µM).
With `CS(=O)(=O)c1cc(C2(NC(=O)c3cncc4c3cnn4-c3ccc(F)cc3)CC2)ccn1` the remaining binding was 34% (cell-free assay; competition with immobilised ligand; 1 µM).
`CN1CCC2(CC1)NC(=O)c1c(c3ccc(Cl)c(Cl)c3n1C)C2C#N` (racemic) gave a ΔTm of 0 °C (thermal stability; DSF; 10 µM).
`C[C@@H]1CN(c2cc(-c3nn(C)c4ccc(OC5(C)CC5)cc34)ncn2)C[C@H](C)O1` has a remaining binding of 72% (cell-free assay; competition with immobilised ligand; 1 µM).
The ΔTm of `Cn1c2c(c3ccc(Cl)c(Cl)c31)C(C#N)C(C)(C)NC2=O` (centres unmarked) is reported as -0.1 °C (thermal stability; DSF; 10 µM).
With `Cc1nc(N2CC[C@@H](O)C2)ncc1-c1cc(C(F)(F)F)cc2[nH]ncc12` the remaining binding was 87% (binding; competition with immobilised ligand; 1 µM).
The remaining activity of `COc1cc(Cl)c(C(=O)N[C@@H](CN[C@H]2CC[C@@H](N)CC2)Cc2ccc(C#N)cc2)cc1-c1ccc(CN[C@H](C)c2ccc(C)cc2)o1` is reported as 91% (enzyme activity; inhibitor; 1 µM).
`CCN1CCN(Cc2ccc(NC(=O)c3ccc(C)c(/C=C/c4cnc5[nH]ccc5c4OC)c3)cc2C(F)(F)F)CC1` has an inhibition of -0.856% (target engagement in cells; inhibitor; chemoproteomics; A-375; 50 nM).
`CCC1(CC)NC(=O)c2c(c3ccc(Cl)c(Cl)c3n2C)C1C#N` (centres unmarked) has a ΔTm of 0 °C (thermal stability; DSF; 10 µM).
The inhibition of `COc1cc(-c2cc(-c3ccc(N4CCNCC4)cc3)cnc2C)cc(OC)c1OC` is reported as 0% (enzyme activity; inhibitor; 1 µM).
The remaining binding of `CN(C)c1ncnc(-c2ccc3nc(Nc4cc(CN5CCN(C(=O)CC(F)(F)F)CC5)ccn4)[nH]c3c2)c1Cl` is reported as 74% (cell-free assay; competition with immobilised ligand; 1 µM).
For `Cn1c2c(c3ccc(Cl)c(Cl)c31)C(C#N)C1(CCN(C(=O)OC(C)(C)C)CC1)NC2=O` (racemic), the ΔTm was -0.1 °C (thermal stability; DSF; 10 µM).
`O=c1nc(-c2ccccn2)sc2ccccc12` gave a remaining binding of 66% (binding; competition with immobilised ligand; 1 µM).
With `Cn1c2c(c3ccc(Cl)c(Cl)c31)C(C#N)C1(CCOCC1)NC2=O` (centres unmarked) the ΔTm was -0.2 °C (thermal stability; DSF; 10 µM).
The remaining activity of `O=C(Nc1cnn(-c2csc(C(=O)NC3COC3)c2)c1)Nc1ccccc1Cl` is reported as 103% (enzyme activity; inhibitor; 5 µM).
`CCN1CCN(Cc2ccc(NC(=O)c3ccc(C)c(Oc4ccnc5[nH]ccc45)c3)cc2C(F)(F)F)CC1` has an inhibition of -12.7% (target engagement in cells; inhibitor; chemoproteomics; Huh-7; 10 µM).
